We go through 1 compound from ChEMBL document CHEMBL1240369, “Antiviral efficacy of the novel compound BIT225 against HIV-1 release from human macrophages” (Antimicrob Agents Chemother, 2010).

The nature of series [1]: Inhibition of Vpu ion channel in HIV1 92TH001 in human MDM assessed as inhibition of vrius release. The arrangement: species or system Human immunodeficiency virus 1.
The test system of series [2] is Human immunodeficiency virus 1. The series is described as follows: Antiviral activity against HIV1 Ba-L in human MDM assessed as inhibition integration of virus to host cell genome at 10 nM. Type of series: functional, organism-based.
Series [3] deals with MDM. The series is described as follows: Inhibition of Vpu ion channel in 0.05 MOI HIV1 Ba-L infected in 10 days differentiated human MDM cells assessed as number of gag copy. To be noted: Human immunodeficiency virus 1. It is filed as cell-based. The method, boiled down: (§1)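 MDM differentiated for 7, 10 or 14 days were infected with HIV-1 Ba-L across a range of MOIs, washed three times with PBS and cultured 7 days with 10 μM compound or equal-volume DMSO. On day 7 postinfection, supernatant RT activity was measured (and infectivity on TZM-bl cells). Cell lysates went to real-time PCR for LTR-gag DNA, normalised to albumin copies.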

The test system of series [4] is MDM. The series is described as follows: Inhibition of Vpu ion channel in 0.01 MOI HIV1 Ba-L infected in 14 days differentiated human MDM cells assessed as number of gag copy. Type of series: cell-based. Conditions: Human immunodeficiency virus 1. The method, boiled down:
as §1

Series [5] deals with MDM. The series is described as follows: Inhibition of Vpu ion channel in 0.05 MOI HIV1 Ba-L acutely infected in 14 days differentiated human MDM cells assessed as viral release after 7 days relative to control. It is filed as cell-based. To be noted: Human immunodeficiency virus 1. Summed up: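 Day 14 MDM were acutely infected with HIV-1 Ba-L at MOI 0.05 for 3 h, washed three times with PBS, then cultured a further 7 days in DMEM10+ with 10 μM compound or equal DMSO. Virus release was measured as supernatant RT activity on day 21 of culture, relative to DMSO controls.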

The test system of series [6] is Human immunodeficiency virus 1. The series is described as follows: Antiviral activity against HIV1 Ba-L […] assessed as inhibition integration of virus to host cell genome at 10 uM. It is filed as functional. The arrangement: scale not given: the % may be the effect or the level left. Summed up:
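Run in TZM-bl indicator cells (HIV-1 integration activates luciferase), not MDM, infected with HIV-1Ba-L in the presence of BIT225 across 0.3125 to 10 μM. Lysates were given luciferin and light was read on an illuminometer. Percent inhibition of integration was taken relative to DMSO-treated control. Data are from three separate experiments.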

Series [7] is described as follows: Selectivity index, ratio of TC50 for human MDM cells to EC50 for HIV1 98IN017 infected in human MDM cells. It is filed as toxicity, cell-based. To be noted: read-out: Selectivity Index.
In series [8] the target is Protease (Human immunodeficiency virus 1) (UniProt Q9YQ12). The series is described as follows: Inhibition of HIV1 protease assessed as substrate cleavage at 100 uM by cell free assay. Summed up: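 Cell-free fluorometric protease assay: compound (1–100 μM) was premixed with 2 μM quenched HIV-1 protease substrate 1. Background fluorescence (ex 340/em 490 nm) was read every 5 s for 5 min. HIV-1 protease was then added at 1.5% and cleavage followed for a further 5 min. LPV and EFV served as controls.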

A short description of series [9]: Selectivity index, ratio of TC50 for human MDM cells to EC50 for HIV1 1064.52 infected in human MDM cells. Conditions: read-out: Selectivity Index. It is filed as toxicity, cell-based.
The nature of series [10]: Selectivity index, ratio of TC50 for human MDM cells to EC50 for HIV1 MDR3761 infected in human MDM cells. It is filed as toxicity, cell-based. Conditions: read-out: Selectivity Index.
Series [11] is described as follows: Inhibition of Vpu ion channel in HIV1 5705.72 in human MDM assessed as inhibition of vrius release. The arrangement: species or system Human immunodeficiency virus 1.
Series [12] concerns Human immunodeficiency virus 1. Briefly: Antiviral activity against HIV1 Ba-L in 14 days differentiated human MDM assessed as decrease in intracellular viral protein at 10 uM after 7 days by Western blot analysis. Type of series: functional, organism-based. Summed up:
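Day 14 MDM were chronically infected with HIV-1 Ba-L, then given 10 μM compound or DMSO and harvested on day 28. Lysates with equal total protein (checked by β-actin) were run on a 10% polyacrylamide gel and blotted to nitrocellulose. Blots were probed with HIV-1-seropositive human serum, then HRP anti-human IgG.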

Active and inactive are the calls of the source. The rule behind the calls is not given here.

Chain of Protease (Human immunodeficiency virus 1) (Q9YQ12 as listed by the source): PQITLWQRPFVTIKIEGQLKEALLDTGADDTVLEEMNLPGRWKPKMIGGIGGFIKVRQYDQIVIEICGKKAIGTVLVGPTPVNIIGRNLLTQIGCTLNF

As a reminder, the EC50 is the concentration that produces a half-maximal response. For orientation: inhibition means the drop in the measured response relative to a control, in per cent. As to `Cn1cc(-c2cccc3cc(C(=O)NC(=N)N)ccc23)cn1`, the EC50 came to 1.5 µM in series [1] and 5.1 µM in series [11]. Moreover, the outcome (in [2]; with MDM [3]) was Active. Moreover, the Activity in the series on MDM [4] is 98; in [6], 6%. In the series on MDM [5], the inhibition was found to be 38%. The selectivity ratio in series [7] was determined as 4.8; in series [9], 61.9; in [10], 39.3. The outcome in series [8] and in [12] was inactive.
